Bioassay records deposited in PubChem by The Scripps Research Institute Molecular Screening Center.
Most compounds without a hit are left out; they make up all but 2.7% or so of the library.
ARFGAP1 inh: rat ARFGAP1 inhibition; Q62848; Arfgap1-stimulated ARF1 GTP hydrolysis, GDP FP detection; inhibition, % at 16.5 µM; 0.26% of 360,000 active;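 active = inhibition above a per-plate limit, mean inhibition of low control wells plus 3 SD, cut at about 25% in these data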
Target sequence (Q62848 1-136 limits assumed): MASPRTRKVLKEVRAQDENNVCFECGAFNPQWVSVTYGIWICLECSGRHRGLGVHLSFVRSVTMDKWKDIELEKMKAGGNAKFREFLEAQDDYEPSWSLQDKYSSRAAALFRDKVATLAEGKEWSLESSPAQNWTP
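Repeats: one replicate per compound; assay system: rat Arfgap1 catalytic domain, aa 1-136; times: enzyme reaction 120 min at 25 °C after 20 min preincubation; detection: FP of antibody-bound GDP Alexa 633 tracer, ex 620/em 688 nm; benchmarks: high control wells lacking Arfgap1, low control full reaction with DMSO; reagent: human ARF1(Δ1-17)-GTP substrate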
ASAP1 inh: ASAP1 ArfGAP inhibition. ASAP1-stimulated ARF1 GTP hydrolysis, GDP FP detection. inhibition, % at 16.5 µM. Q9ULH1. 0.19% of 360,000 active; in the data active = inhibition above about 25%
PAFAH1B2 FP inh: PAFAH1B2 (human) inhibition | P68402 | recombinant PAFAH1B2, FP-rhodamine activity probe, fluorescence polarization | inhibition, % at 3.39 µM | 1.2% of 340,000 active;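 active = inhibition above the mean of all tested compounds plus 3 SD, cut at about 24% in these data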
Target sequence (P68402 whole entry, looked up): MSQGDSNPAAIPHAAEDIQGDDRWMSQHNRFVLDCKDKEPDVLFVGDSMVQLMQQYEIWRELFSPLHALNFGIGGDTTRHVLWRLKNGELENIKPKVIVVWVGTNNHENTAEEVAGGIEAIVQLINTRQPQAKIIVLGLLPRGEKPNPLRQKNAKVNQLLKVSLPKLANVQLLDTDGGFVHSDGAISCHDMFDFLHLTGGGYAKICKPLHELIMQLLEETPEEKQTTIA
PAFAH1B3 inh: PAFAH1B3 (human) inhibition. AID 492972. 0.28% of 340,000 active. Q15102. recombinant PAFAH1B3, FP-rhodamine probe, fluorescence polarization. inhibition, % at 3.39 µM;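 active = inhibition above the screen-wide average of all tested compounds plus 3 SD, cut at about 25% in these data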
Target sequence (Q15102 whole entry, looked up): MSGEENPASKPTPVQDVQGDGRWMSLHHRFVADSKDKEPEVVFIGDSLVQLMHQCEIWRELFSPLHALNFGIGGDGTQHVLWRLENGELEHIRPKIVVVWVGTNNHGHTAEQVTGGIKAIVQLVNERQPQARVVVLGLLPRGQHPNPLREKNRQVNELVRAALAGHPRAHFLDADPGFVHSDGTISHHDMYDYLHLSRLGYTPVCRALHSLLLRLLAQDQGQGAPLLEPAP
PAFAH2 FP inh: PAFAH2 (human) inhibition; 0.99% of 340,000 active; Q99487; recombinant PAFAH2, FP-rhodamine activity probe, fluorescence polarization; inhibition, % at 3.39 µM;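 active = inhibition above the mean over all tested compounds plus 3 SD, cut at about 30% in these data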;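 note: inhibitors block probe labeling of enzyme so polarization drops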
pPAFAH FP inh: inhibitors of human plasma PAF acetylhydrolase (pPAFAH) | Q13093 | 1.5% of 330,000 active | recombinant pPAFAH, FP-rhodamine probe fluorescence polarization | AID 463082 | inhibition, % at 3.39 µM;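 active = inhibition above the mean inhibition across the screen plus 3 SD, cut at about 25% in these data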;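 note: inhibitors block binding of the rhodamine activity-based probe so polarization drops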
A number is an active result.

`CCc1ccccc1NC(=O)C1=CC(c2ccc(OC)c(OC)c2)=NS(=O)(=O)N1C` gave ARFGAP1 inh inactive, ASAP1 inh inactive, PAFAH1B2 FP inh inactive, PAFAH1B3 inh inactive, PAFAH2 FP inh inactive and pPAFAH FP inh inactive.
`COc1cc(CNc2ccc(N3CCCC3)cc2)ccc1OCc1ccccc1` gave ARFGAP1 inh inactive, ASAP1 inh inactive, PAFAH1B2 FP inh inactive, PAFAH1B3 inh inactive, PAFAH2 FP inh inactive and pPAFAH FP inh 29.3.
`CC1CCN(S(=O)(=O)c2ccc3c4c2CC(=O)N4CC(C)S3)CC1` (stereo not given) gave ARFGAP1 inh inactive, ASAP1 inh inactive, PAFAH1B2 FP inh inactive, PAFAH1B3 inh inactive, PAFAH2 FP inh 62 and pPAFAH FP inh 27.
CC(=O)Oc1c(I)cc(I)cc1C(=O)Nc1ccc(Cl)cc1 was read as ARFGAP1 inh inactive, ASAP1 inh inactive, PAFAH1B2 FP inh 25, PAFAH1B3 inh inactive, PAFAH2 FP inh inactive and pPAFAH FP inh 25.
O=C(O)c1ccccc1-c1ccccc1C(=O)NCc1cccc(C(F)(F)F)c1 was read as ARFGAP1 inh inactive, ASAP1 inh inactive, PAFAH1B2 FP inh 29, PAFAH1B3 inh inactive, PAFAH2 FP inh inactive and pPAFAH FP inh inactive.
CCOC(=O)c1c(C)oc2c1cc(NS(=O)(=O)c1ccc(C(=O)O)cc1)c1ccccc12 was read as ARFGAP1 inh inactive, ASAP1 inh inactive, PAFAH1B2 FP inh inactive, PAFAH1B3 inh inactive, PAFAH2 FP inh inactive and pPAFAH FP inh 29.
`N#Cc1c(SCC(N)=O)nsc1SCc1ccccc1Cl` gave ARFGAP1 inh inactive, ASAP1 inh inactive, PAFAH1B2 FP inh inactive, PAFAH1B3 inh inactive, PAFAH2 FP inh inactive and pPAFAH FP inh inactive.
For COC(=O)c1cc2c(c3c4ccccc4n(S(C)(=O)=O)c13)C(=O)N(Cc1ccccc1)C2 the results were ARFGAP1 inh inactive and ASAP1 inh inactive.
Screening O=S(=O)(O)c1cc(O)c2c(O)c(N=Nc3cc(Cl)ccc3O)c(S(=O)(=O)O)cc2c1 returned PAFAH1B2 FP inh 34, PAFAH1B3 inh 35, PAFAH2 FP inh 49 and pPAFAH FP inh 33.
`O=C(CSc1nc2ccccc2c(=O)[nH]1)c1ccc(O)cc1O` gave ARFGAP1 inh inactive, ASAP1 inh inactive, PAFAH1B2 FP inh inactive, PAFAH1B3 inh inactive and PAFAH2 FP inh inactive.
Cc1ccsc1C(=O)OC(C)C(=O)NC1CCCCC1C (stereo not given) was read as ARFGAP1 inh inactive, ASAP1 inh inactive, PAFAH1B2 FP inh inactive, PAFAH1B3 inh inactive and PAFAH2 FP inh inactive.
For C/C(=N\O)C1/C(=N/O)CC2C1C2(C)C (stereo not given) the results were ARFGAP1 inh inactive, ASAP1 inh inactive, PAFAH1B2 FP inh 34, PAFAH1B3 inh inactive, PAFAH2 FP inh inactive and pPAFAH FP inh inactive.
CS(=O)(=O)N(CC(=O)N1CCC(C(N)=O)CC1)Cc1ccc(Cl)c(Cl)c1 was read as ARFGAP1 inh inactive, ASAP1 inh inactive, PAFAH1B2 FP inh inactive, PAFAH1B3 inh inactive, PAFAH2 FP inh inactive and pPAFAH FP inh inactive.
Screening CCCN1C(=O)c2n[nH]c(C(C)C)c2C1c1cccc(C(F)(F)F)c1 (stereo not given) returned ARFGAP1 inh inactive and ASAP1 inh inactive.
`CCC(=O)N1c2ccc(S(=O)(=O)CCC(=O)N3CCN(c4ccccc4F)CC3)cc2CC1C` (stereo not given) gave ARFGAP1 inh inactive, ASAP1 inh inactive, PAFAH1B2 FP inh inactive, PAFAH1B3 inh inactive, PAFAH2 FP inh inactive and pPAFAH FP inh inactive.
O=C1c2cccc3cccc(c23)C(=O)N1OS(=O)(=O)c1ccccc1 was read as ARFGAP1 inh inactive, ASAP1 inh inactive, PAFAH1B2 FP inh inactive, PAFAH1B3 inh inactive, PAFAH2 FP inh inactive and pPAFAH FP inh inactive.
`COc1ccccc1CNC(=O)/C=C/c1ccc(S(=O)(=O)NCc2ccco2)cc1` gave ARFGAP1 inh inactive, ASAP1 inh inactive, PAFAH1B2 FP inh inactive, PAFAH1B3 inh inactive, PAFAH2 FP inh inactive and pPAFAH FP inh 25.
`Cc1ccc(NC(=O)CSc2n[nH]c(-c3ccncc3)n2)cc1C` gave ARFGAP1 inh inactive, ASAP1 inh inactive, PAFAH1B2 FP inh inactive, PAFAH1B3 inh inactive, PAFAH2 FP inh inactive and pPAFAH FP inh 29.
COc1ccc(C(=O)N2CCN(c3ccc(NC(=O)Cc4ccccc4)cc3)CC2)cc1 was read as ARFGAP1 inh inactive, ASAP1 inh inactive, PAFAH1B2 FP inh inactive, PAFAH1B3 inh inactive, PAFAH2 FP inh inactive and pPAFAH FP inh inactive.
Screening Cc1csc(Nc2ccc(C(=O)O)cc2)n1 returned ARFGAP1 inh inactive, ASAP1 inh inactive, PAFAH1B2 FP inh inactive, PAFAH1B3 inh inactive, PAFAH2 FP inh inactive and pPAFAH FP inh inactive.
`COc1ccc(N2CCN(C(=O)c3cn(CC4CCCCC4)nn3)CC2)cc1` gave ARFGAP1 inh inactive, ASAP1 inh inactive, PAFAH1B2 FP inh inactive, PAFAH1B3 inh inactive, PAFAH2 FP inh inactive and pPAFAH FP inh 28.
Screening CC1CCC(NC(=O)C2CCC(CNS(=O)(=O)c3ccc4c(c3)C(C)(C)C(=O)N4C)CC2)CC1 (stereo not given) returned ARFGAP1 inh inactive and ASAP1 inh inactive.
For O=[N+]([O-])c1ccc(OC2OCC(O)C(O)C2O)cc1 (stereo not given) the results were ARFGAP1 inh inactive and ASAP1 inh inactive.
`CCCc1ccc(-c2cc(NC(=O)Cc3c[nH]c4ccccc34)ccc2Nc2cccnc2)cc1` gave ARFGAP1 inh inactive and ASAP1 inh inactive.
CS(=O)(=O)Nc1ccc(C(=O)Nc2ccccc2Sc2ccccc2)cc1 was read as ARFGAP1 inh inactive, ASAP1 inh inactive, PAFAH1B2 FP inh inactive, PAFAH1B3 inh inactive, PAFAH2 FP inh inactive and pPAFAH FP inh 30.5.
`CCOC(=O)CSc1nc2ccc(N3CCOCC3)cc2c(=O)n1Cc1ccc2c(c1)OCO2` gave pPAFAH FP inh 32.
For Cc1ccc(NC(=O)CCCCCN2C(=O)[C@@H]3Cc4ccccc4CN3C2=O)cc1 the results were ARFGAP1 inh inactive, ASAP1 inh inactive, PAFAH1B2 FP inh 28, PAFAH1B3 inh inactive, PAFAH2 FP inh inactive and pPAFAH FP inh inactive.
For Cc1ccccc1N=Cc1cc2c(cc1O)OC(N)=C(C#N)C2c1ccccc1 (stereo not given) the results were ARFGAP1 inh inactive, ASAP1 inh inactive, PAFAH1B2 FP inh inactive, PAFAH1B3 inh inactive, PAFAH2 FP inh inactive and pPAFAH FP inh 26.
`CS(=O)(=O)c1ccccc1C(=O)Nc1cc(Cl)ccc1-n1cncn1` gave ARFGAP1 inh inactive, ASAP1 inh inactive, PAFAH1B2 FP inh inactive, PAFAH1B3 inh inactive, PAFAH2 FP inh inactive and pPAFAH FP inh inactive.
For CCN(Cc1ccccc1)c1ccc(/C=N/NS(=O)(=O)c2ccc(C)c([N+](=O)[O-])c2)cc1 the results were ARFGAP1 inh inactive, ASAP1 inh inactive, PAFAH1B2 FP inh 28, PAFAH1B3 inh inactive, PAFAH2 FP inh inactive and pPAFAH FP inh inactive.
Screening O=S(=O)(Cc1ccc(Cl)cc1)Oc1ccc(Cl)cc1 returned ARFGAP1 inh inactive, ASAP1 inh inactive, PAFAH1B2 FP inh 25, PAFAH1B3 inh inactive and PAFAH2 FP inh inactive.
`CCOC(=O)Cc1csc2nc(-c3ccccc3)cn12` gave ARFGAP1 inh inactive and ASAP1 inh inactive.
